From ChEMBL document CHEMBL1649529, “Identifying exposure targets for treatment of staphylococcal pneumonia with ceftobiprole” (Antimicrob Agents Chemother, 2009)
Converted amounts (≈) assume the structure as drawn.

How the values were obtained:
[1] = Volume of distribution in epithelial lining fluid of healthy human at 500 mg, iv administered as 2-h infusion every 8 h; conditions: in vivo
[2] = AUC in plasma of healthy human at 500 mg, iv administered as 2-h infusion every 8 h
[3] = Drug level in epithelial lining fluid of healthy human at 500 mg, iv administered as 2-h infusion every 8 h after 4 hrs; conditions: read-out: Drug uptake
[4] = AUC in epithelial lining fluid of mouse; format: ADME, tissue-based
How it was run: (§1)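 Neutropenic (cyclophosphamide) female BALB/c mice were infected with S. aureus in 3% mucin by aspiration. At 6 h they received single sc doses of prodrug (1.0–25.0 mg/kg, in sterile water). Plasma was sampled at 0.25–4 h (6 mice per time point) and BAL at 0.25–4 h. Samples were citrate-stabilized and assayed by HPLC (LOQ 0.01 mg/liter), with urea correction for ELF. AUCs came from a 9,999-subject simulation.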

[5] = Drug level in epithelial lining fluid of healthy human at 500 mg, iv administered as 2-h infusion every 8 h after 2.5 hrs; conditions: read-out: Drug uptake
[6] = Drug level in epithelial lining fluid of healthy human at 500 mg, iv administered as 2-h infusion every 8 h after 8 hrs; conditions: read-out: Drug uptake
[7] = AUC in plasma of mouse; format: ADME, cell-free
How it was run: as §1

[8] = Drug level in plasma of healthy human at 500 mg, iv administered as 2-h infusion every 8 h after 4 hrs
[9] = Plasma protein binding in mouse; format: ADME, cell-free; conditions: read-out: PPB (converted)
Staphylococcus aureus [10] = experiment: Antibacterial activity against hospital-acquired methicillin-resistant Staphylococcus aureus clinical isolates; format: functional
How it was run: (§2)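 MICs determined by CLSI dilution methodology for aerobically growing bacteria; the active drug, not the prodrug, was used for in vitro testing.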

[11] = Clearance in healthy human at 500 mg, iv administered as 2-h infusion every 8 h; conditions: in vivo
[12] = Drug level in epithelial lining fluid of healthy human at 500 mg, iv administered as 2-h infusion every 8 h after 6 hrs; conditions: read-out: Drug uptake
Homo sapiens = experiment: Volume of distribution in central compartment of healthy human at 500 mg, iv administered as 2-h infusion every 8 h; conditions: in vivo
[13] = Fraction unbound in mouse plasma; format: ADME, cell-free
[14] = AUC in epithelial lining fluid of healthy human at 500 mg, iv administered as 2-h infusion every 8 h; conditions: in vivo
Staphylococcus aureus [15] = experiment: Antibacterial activity against community-acquired methicillin-resistant Staphylococcus aureus clinical isolates; format: functional
How it was run: as §2

[16] = Drug level in plasma of healthy human at 500 mg, iv administered as 2-h infusion every 8 h after 6 hrs
[17] = Drug level in plasma of healthy human at 500 mg, iv administered as 2-h infusion every 8 h after 2.5 hrs
[18] = Drug level in plasma of healthy human at 500 mg, iv administered as 2-h infusion every 8 h after 8 hrs
Staphylococcus aureus [19] = experiment: Antibacterial activity against methicillin-susceptible Staphylococcus aureus clinical isolates; format: functional
How it was run: as §2

## Nc1nc(/C(=N/O)C(=O)N[C@@H]2C(=O)N3C(C(=O)O)=C(/C=C4\CCN([C@@H]5CCNC5)C4=O)CS[C@H]23)ns1 [CEFTOBIPROLE]
[1]
  Vd: 39.1 L
[2]
  AUC: 98700 ng·h/mL
[3]
  concentration at 4 h: 2000 ng/mL
[4]
  AUC: 46000 ng·h/mL
[5]
  concentration at 2.5 h: 2550 ng/mL
[6]
  concentration at 8 h: 1510 ng/mL
[7]
  AUC: 68800 ng·h/mL
[8]
  concentration at 4 h: 12800 ng/mL
[9]
  fraction unbound: 0.81
Staphylococcus aureus [10]
  MIC: 0.5 µg/mL (≈ 0.935 µM)
[11]
  CL/F: 86 mL/min
[12]
  concentration at 6 h: 4580 ng/mL
Homo sapiens
  Vd: 2.849 L
[13]
  fraction unbound: 0.81
[14]
  AUC: 25200 ng·h/mL
Staphylococcus aureus [15]
  MIC: 1 µg/mL (≈ 1.87 µM)
[16]
  concentration at 6 h: 6910 ng/mL
[17]
  concentration at 2.5 h: 17700 ng/mL
[18]
  concentration at 8 h: 3650 ng/mL
Staphylococcus aureus [19]
  MIC: 0.25 µg/mL (≈ 0.468 µM)
